Measurements taken from ChEMBL document CHEMBL1129458, “Indole inhibitors of human nonpancreatic secretory phospholipase A2. 3. Indole-3-glyoxamides” (J Med Chem, 1996).
pIC50: −log10 of the molar value.

Experiments:
[1] = target: T1, Phospholipase A2, membrane associated (Homo sapiens, UniProt P14555); assay: Inhibition of human nonpancreatic secretory Phospholipase A2 through chromogenic assay
T1 sequence (P14555 whole entry): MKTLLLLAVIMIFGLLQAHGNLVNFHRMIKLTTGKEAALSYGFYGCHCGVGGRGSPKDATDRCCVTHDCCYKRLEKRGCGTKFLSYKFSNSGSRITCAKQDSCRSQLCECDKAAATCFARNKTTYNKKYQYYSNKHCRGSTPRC

[2] = Mole fraction of the IC50 concentration of compound divided by the total lipid concentration (1230 uM) in a chromogenic assay; assay type: functional
Cavia porcellus [3] = organism: Cavia porcellus; assay: Inhibition of Phospholipase A2 induced contraction of GP lung tissue; assay type: functional
Procedure, shortened: (§1)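 Guinea pig lung pleural strips were contracted with either hnps-PLA2 or arachidonic acid, the latter serving as the control challenge for selectivity. Antagonism is given as KB.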

[4] = target: T1, Phospholipase A2, membrane associated; assay: Inhibition of human nonpancreatic secretory Phospholipase A2 through DOC/PC assay
Procedure, shortened: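 hnps-PLA2 (10 ng per tube; 3 nM) was preincubated with test compound in DMSO in pH 8 Tris buffer with 0.2 M NaCl, 2 mM CaCl2 and fatty-acid-free BSA. The substrate was sonicated mixed micelles (final 3 mM deoxycholate/1 mM PC) with [14C]-palmitoyl-oleoyl-PC. Reactions ran 1 h at 40 °C and were stopped with Dole reagent. Released [14C]oleic acid was extracted with heptane/silica and counted. IC50 was calculated against diluent controls.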

[5] = Mole fraction is the IC50 concentration divided by the total lipid concentration (4000 uM) in DOC/PC assay; assay type: functional
Procedure, shortened: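 The value is a mole fraction: the DOC/PC assay IC50 (3 nM hnps-PLA2; 3 mM DOC/1 mM [14C]PC micelles; 1 h at 40 °C; released [14C]oleic acid counted) divided by the total lipid concentration of 4000 µM.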

Cavia porcellus [6] = organism: Cavia porcellus; assay: Inhibition Arachidonic acid(AA) induced contraction of GP lung tissue; assay type: functional; procedure, shortened: as §1
Phospholipase A2 = Phospholipase A2 (Homo sapiens, UniProt P04054); assay: Compound was tested for inhibition of human secretory pancreatic Phospholipase A2
Sequence of Phospholipase A2 (P04054 whole entry): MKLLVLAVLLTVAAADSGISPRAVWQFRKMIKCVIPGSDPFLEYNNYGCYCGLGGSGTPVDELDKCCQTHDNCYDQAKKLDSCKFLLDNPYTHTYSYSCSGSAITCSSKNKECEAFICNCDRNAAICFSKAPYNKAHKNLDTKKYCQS

[7] = target: Phospholipase A2, major isoenzyme (Sus scrofa, UniProt P00592); assay: Compound was tested for inhibition of porcine secretory pancreatic Phospholipase A2
Sequence of Phospholipase A2, major isoenzyme (P00592 whole entry): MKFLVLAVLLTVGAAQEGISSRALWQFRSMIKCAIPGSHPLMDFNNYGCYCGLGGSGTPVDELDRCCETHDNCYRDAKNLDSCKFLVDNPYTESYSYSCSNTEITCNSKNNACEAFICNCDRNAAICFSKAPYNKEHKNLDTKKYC

Compound	pIC50 [1]	Mole fraction [2]	KB (Cavia porcellus [3]) [µM]	pIC50 [4]	Mole fraction [5]	ED50 (Cavia porcellus [6]) [nM]	pIC50 (Phospholipase A2)	pIC50 [7]
COc1cccc2c1c(C(=O)C(N)=O)c(C)n2Cc1ccccc1	6.26	0.00012	–	–	–	–	–	–
Cc1c(C(=O)C(N)=O)c2c(OCCCC(=O)O)cccc2n1Cc1ccccc1-c1ccccc1	6.61	0.0002	–	–	–	–	–	–
CCc1[nH]c2cccc(OCC(=O)O)c2c1C(=O)C(N)=O	5.80	0.0013	3.41	–	–	–	–	–
Cc1c(C(=O)C(N)=O)c2c(O[C@@H](C)C(=O)O)cccc2n1Cc1ccccc1	6.73	0.00015	–	6.87	3.4e-05	–	–	–
CCc1c(C(=O)C(N)=O)c2c(N(CC(=O)O)C(C)=O)cccc2n1Cc1ccccc1	< 4.00	–	–	–	–	–	–	–
Cc1c(C(=O)C(N)=O)c2c(OCC(=O)O)cccc2n1Cc1ccccc1	7.96	8.9e-06	0.14	7.72	4.8e-06	>10000	6.12	7.82
Cc1ccccc1Cn1c(C)c(C(=O)C(N)=O)c2c(OCC(=O)O)cccc21	7.82	1.3e-05	0.154	7.35	1.1e-05	>30000	–	–
CCc1c(C(=O)C(N)=O)c2c(CC(=O)O)cc(C)cc2n1Cc1ccccc1	8.10	6.5e-06	0.124	8.10	2e-06	3160	–	–
CCc1c(C(=O)C(N)=O)c2c(SCC(=O)O)cccc2n1Cc1ccccc1	6.84	0.00012	–	6.68	5.3e-05	–	–	–
C=CCc1ccc2c(c1OCC(=O)O)c(C(=O)C(N)=O)c(CC)n2Cc1ccccc1	5.79	0.013	–	–	–	–	–	–
NC(=O)C(=O)c1cn(Cc2ccccc2)c2cccc(OCC(=O)O)c12	7.02	8e-05	–	–	–	–	–	–
CCc1c(C(=O)C(N)=O)c2c(OCC(=O)O)cccc2n1Cc1ccccc1-c1ccccc1	8.22	5e-06	0.057	8.22	1.5e-06	30000	–	–
CCc1c(C(=O)C(N)=O)c2c(OCC(=O)O)cccc2n1C(=O)c1ccccc1	7.09	6.6e-05	0.34	7.41	9.8e-06	–	–	–
CCc1c(C(=O)C(N)=O)c2c(NCC(=O)O)cccc2n1Cc1ccccc1	6.00	0.00081	–	–	–	–	–	–
Cc1c(C(=O)C(N)=O)c2c(OCC(=O)O)cccc2n1Cc1ccc(-c2ccccc2)cc1	7.37	3.6e-05	–	6.82	3.8e-05	–	5.96	–
COc1ccc2c(c1)c(C(=O)C(N)=O)c(C)n2Cc1ccccc1	5.59	0.00012	–	–	–	–	–	–
CCc1c(C(=O)C(N)=O)c2c(OCC(N)=O)cccc2n1Cc1ccccc1	6.91	0.0001	–	–	–	–	–	–
Cc1c(C(=O)C(N)=O)c2c(OCC(=O)O)cccc2n1Cc1ccccc1Cl	8.05	7.3e-06	0.1	7.60	6.3e-06	>30000	–	–
CCc1c(C(=O)C(N)=O)c2c(OCC(=O)O)cccc2n1Cc1ccccc1Cc1ccccc1	8.40	3.3e-06	0.052	8.40	1e-06	–	7.21	–

Compound	pIC50 [1]	Mole fraction [2]	KB (Cavia porcellus [3]) [µM]	pIC50 [4]	Mole fraction [5]	ED50 (Cavia porcellus [6]) [nM]	pIC50 (Phospholipase A2)	pIC50 [7]
CCCc1c(C(=O)C(N)=O)c2c(OCC(=O)O)cccc2n1Cc1ccccc1-c1ccccc1	–	6.7e-05	–	–	–	–	–	–
Cc1c(C(=O)C(N)=O)c2c(OCC(=O)O)cccc2n1Cc1cccc(-c2ccccc2)c1	8.05	7.3e-06	–	8.10	2e-06	–	6.24	8.15
Cc1c(C(=O)C(N)=O)c2c(OC(C)C(=O)O)cccc2n1Cc1ccccc1 (stereo not given)	8.00	8.1e-06	0.145	–	2.3e-06	>30000	–	–
CCc1c(C(=O)C(N)=O)c2c(OC(C)(C)C(=O)O)cccc2n1Cc1ccccc1	7.60	2.1e-05	0.143	7.54	7.3e-06	>30000	–	–
CCc1c(C(=O)C(N)=O)c2c(OC(CCc3ccccc3)C(=O)O)cccc2n1Cc1ccccc1 (stereo not given)	7.34	3.8e-05	0.293	7.59	6.5e-06	>30000	–	–
COc1cccc2c1c(CC(N)=O)c(C)n2Cc1ccccc1	5.93	0.00012	–	–	–	–	–	–
NC(=O)C(=O)c1cn(Cc2ccccc2)c2ccc(OCCCC(=O)O)cc12	–	0.048	–	–	–	–	–	–
CCc1c(C(=O)C(N)=O)c2cc(OCCCC(=O)O)ccc2n1Cc1ccccc1	–	0.00017	–	–	–	–	–	–
Cc1c(C(=O)C(N)=O)c2c(OCC(=O)O)cccc2n1Cc1c(Cl)cccc1Cl	–	5e-06	0.077	7.66	5.5e-06	>30000	–	–
CCCc1ccc2c(c1OCC(=O)O)c(C(=O)C(N)=O)c(CC)n2Cc1ccccc1	5.68	0.0017	–	–	–	–	–	–
CCc1c(C(=O)C(N)=O)c2c(OC(C)C(=O)O)cccc2n1Cc1ccccc1 (stereo not given)	7.96	8.9e-06	0.21	7.89	3.3e-06	3160	–	–
NC(=O)C(=O)c1c(C2CC2)n(Cc2ccccc2)c2cccc(OCC(=O)O)c12	7.55	2.3e-05	–	7.39	1e-05	–	–	–
Cc1c(C(=O)C(N)=O)c2c(O[C@H](C)C(=O)O)cccc2n1Cc1ccccc1	7.96	8.9e-06	–	8.22	1.5e-06	–	–	–
CCc1c(C(=O)C(N)=O)c2c(N(CCC(=O)O)C(C)=O)cccc2n1Cc1ccccc1	< 4.00	–	–	–	–	–	–	–
Cc1c(C(=O)C(N)=O)c2c(OCC(=O)O)cccc2n1Cc1cccc2ccccc12	8.05	7.3e-06	0.128	7.77	4.3e-06	>30000	5.92	–
Cc1c(C(=O)C(N)=O)c2c(OCC(=O)O)cccc2n1Cc1ccc(F)cc1	7.52	2.5e-05	0.11	7.13	1.9e-05	>30000	–	–
CCc1c(C(=O)C(N)=O)c2c(O[C@@H](C)C(=O)O)cccc2n1Cc1ccccc1	6.85	0.00011	–	–	–	–	–	–
NC(=O)C(=O)c1c(C2CC2)n(Cc2ccccc2-c2ccccc2)c2cccc(OCC(=O)O)c12	8.22	5e-06	0.075	7.64	5.8e-06	>10000	–	–
